Test results as given in ChEMBL document CHEMBL3739259, “Defining Key Structural Determinants for the Pro-osteogenic Activity of Flavonoids” (J Nat Prod, 2015).
Active and inactive are the calls of the source. The calls are words filed in the database; no cut-off is given here.

Columns and labels:
[1] = Cytotoxicity against human MSC assessed as cell viability at 1 uM treated for 3 days measured on day 4 by alamar blue assay (reference value: 97 to 100%); details: MSC cells, read-out: Activity
[2] = Induction of osteogenic differentiation in human MSC assessed as increase in ALP activity at 10 uM using p-NPP as substrate after 9 days by colorimetric method relative to control; type: functional
Summary of the method: (§1)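 ALP read on day 9 in passage-3 bone-marrow hMSCs cultured at high density in Os.D medium. Compound (1, 5 or 10 μM, 0.1% v/v DMSO final) was re-applied on days 0, 3 and 6. Colorimetric p-nitrophenyl phosphate method, normalised to time and cell number (pNP/min/20,000 cells). Expressed as % of untreated control; three independent triplicate experiments; one-way ANOVA versus vehicle.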

[3] = Cytotoxicity against human MSC assessed as cell viability at 10 uM treated for 6 days measured on day 7 by alamar blue assay (reference value: 96 to 101%); details: MSC cells, read-out: Activity
[4] = Cytotoxicity against human MSC assessed as cell viability at 10 uM treated for 3 days measured on day 4 by alamar blue assay (reference value: 97 to 100%); details: MSC cells, read-out: Activity
[5] = Cytotoxicity against human MSC assessed as cell viability at 5 uM measured on day 1 by alamar blue assay (reference value: 97 to 101%); details: MSC cells, read-out: Activity
MSC [6] = assay: (§2) Induction of osteogenic differentiation in human MSC assessed as increase in ALP activity at 1 uM using p-NPP as substrate after 9 days by colorimetric method relative to control; type: functional; summary of the method: as §1
[7] = Cytotoxicity against human MSC assessed as cell viability at 1 uM measured on day 1 by alamar blue assay (reference value: 97 to 101%); details: MSC cells, read-out: Activity
MSC [8] = assay: (§3) Induction of osteogenic differentiation in human MSC assessed as increase in ALP activity at 5 uM using p-NPP as substrate after 9 days by colorimetric method relative to control; type: functional; summary of the method: as §1
[9] = Cytotoxicity against human MSC assessed as cell viability at 1 uM treated for 6 days measured on day 7 by alamar blue assay (reference value: 96 to 101%); details: MSC cells, read-out: Activity
[10] = Cytotoxicity against human MSC assessed as […] in cell number at 1 to 10 uM after 9 days by methylene blue staining based microscopy relative to control; details: 216 h
Summary of the method: (§4)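 Passage-3 bone-marrow hMSCs, high density in Os.D medium, dosed with 1, 5 or 10 μM compound (0.1% v/v DMSO final) on days 0, 3 and 6 with medium changes. Cell number measured on day 9 by methylene blue proliferation assay. Expressed as % of untreated control; three independent triplicate experiments, mean ± SEM, one-way ANOVA versus vehicle.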

[11] = Cytotoxicity against human MSC assessed as cell viability at 5 uM treated for 3 days measured on day 4 by alamar blue assay (reference value: 97 to 100%); details: MSC cells, read-out: Activity
[12] = Cytotoxicity against human MSC assessed as cell viability at 10 uM measured on day 1 by alamar blue assay (reference value: 97 to 101%); details: MSC cells, read-out: Activity
[13] = Cytotoxicity against human MSC assessed as cell viability at 5 uM treated for 6 days measured on day 7 by alamar blue assay (reference value: 96 to 101%); details: MSC cells, read-out: Activity
[14] = Induction of matrix mineralization in human MSC assessed as increase in calcium deposition across cell monolayer at 10 uM after 20 days by Alizarin red S staining based microscopy relative to control; type: functional
[15] = Cytotoxicity against human MSC assessed as cell viability at 1 uM measured on day 1 by alamar blue assay (reference value: […] +/- 1%); details: MSC cells, read-out: Activity
[16] = Cytotoxicity against human MSC assessed as cell viability at 10 uM treated for 3 days measured on day 4 by alamar blue assay (reference value: 100 +/- 1%); details: MSC cells, read-out: Activity
[17] = Cytotoxicity against human MSC assessed as cell viability at 5 uM after 24 hrs measured on day 1 by alamar blue assay (reference value: […] +/- 1%); details: MSC cells, read-out: Activity
MSC [18] = assay: Induction of osteogenic differentiation in human MSC assessed as increase in ALP activity using p-NPP as substrate after 9 days by colorimetric method; type: functional; summary of the method: as §1
[19] = Cytotoxicity against human MSC assessed as cell viability at 5 uM treated for 3 days measured on day 4 by alamar blue assay (reference value: 100 +/- 1%); details: MSC cells, read-out: Activity
[20] = as §2; type: functional; summary of the method: as §1
[21] = Cytotoxicity against human MSC assessed as cell viability at 1 uM treated for 3 days measured on day 4 by alamar blue assay (reference value: 100 +/- 1%); details: MSC cells, read-out: Activity
[22] = Cytotoxicity against human MSC assessed as cell viability at 5 uM treated for 6 days measured on day 7 by alamar blue assay (reference value: 98%); details: MSC cells, read-out: Activity
[23] = as §3; type: functional; summary of the method: as §1
[24] = Cytotoxicity against human MSC assessed as cell viability at 10 uM treated for 6 days measured on day 7 by alamar blue assay (reference value: 98%); details: MSC cells, read-out: Activity
[25] = Cytotoxicity against human MSC assessed as decrease in cell number at 10 uM after 9 days by methylene blue staining based microscopy relative to control; details: 216 h; summary of the method: as §4
[26] = Cytotoxicity against human MSC assessed as cell viability at 10 uM after 24 hrs measured on day 1 by alamar blue assay (reference value: […] +/- 1%); details: MSC cells, read-out: Activity
[27] = Cytotoxicity against human MSC assessed as cell viability at 1 uM treated for 6 days measured on day 7 by alamar blue assay (reference value: 98%); details: MSC cells, read-out: Activity
[28] = Cytotoxicity against human MSC assessed as decrease in cell number at 1 to 10 uM after 9 days by methylene blue staining based microscopy relative to control; details: 216 h; summary of the method: as §4
[29] = Decrease in ALP activity in human MSC using p-NPP as substrate at 10 uM after 9 days by colorimetric method relative to control; type: functional; set-up: Activity: scale not given: the % may be the effect or the level left
Summary of the method: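 Passage-3 bone-marrow hMSCs from healthy donors, cultured at high density in osteogenic (Os.D) medium; compound given at days 0, 3 and 6 with media change every 3 days, final 0.1% (v/v) DMSO; vehicle, 50 nM calcitriol and untreated controls. Day-9 ALP by para-nitrophenyl phosphate colorimetry, normalised to time and cell number (methylene blue); % of untreated control, 3 independent triplicate experiments ± SEM.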

[30] = Decrease in ALP activity in human MSC using p-NPP as substrate at 5 uM after 9 days by colorimetric method relative to control; type: functional; set-up: Activity: scale not given: the % may be the effect or the level left; summary of the method: as §1
[31] = Cytotoxicity against human MSC assessed as decrease in cell number at 5 uM after 9 days by methylene blue staining based microscopy relative to control; details: 216 h; summary of the method: as §4

Row | SMILES | viability at 72 h, 1 µM [1] [%] | viability at 144 h, 10 µM [3] [%] | viability at 72 h, 10 µM [4] [%] | viability at 1 day, 5 µM [5] [%] | Activity (MSC [6]) | viability at 1 day, 1 µM [7] [%] | viability at 144 h, 1 µM [9] [%] | viability at 72 h, 5 µM [11] [%] | viability at 1 day, 10 µM [12] [%] | viability at 144 h, 5 µM [13] [%] | viability at 1 day, 1 µM [15] [%] | viability at 72 h, 10 µM [16] [%] | viability at 24 h, 5 µM [17] [%] | Activity [2] [%] | viability at 72 h, 5 µM [19] [%] | viability at 72 h, 1 µM [21] [%] | viability at 144 h, 5 µM [22] [%] | Activity [23] [%] | viability at 144 h, 10 µM [24] [%] | viability at 24 h, 10 µM [26] [%] | also measured
1 | COc1ccc([C@@H]2CC(=O)c3c(O)cc(O)cc3O2)cc1O [HESPERETIN] | 98 | 98 | 103 | 95 | inactive | 102 | 97 | 102 | 96 | 99 | – | – | – | – | – | – | – | – | – | – | fold change (FC) [2]: 1.72; Activity (MSC [8]): inactive; Activity [10]: Toxic
2 | COc1ccc(-c2oc3cc(O)cc(O)c3c(=O)c2O)cc1 [KAEMPFERIDE] | – | – | – | – | – | – | – | – | – | – | 112 | 95 | 112 | 281 | 95 | 95 | 98 | 237 | 99 | 111 | fold change (FC) [14]: 3.17; Activity (MSC [18]): Dose-dependent effect; Activity [20]: 143%; Activity [25]: Non-toxic; viability at 144 h, 1 µM [27]: 97%
3 | O=C1C[C@@H](c2ccccc2)Oc2cc(O)cc(O)c21 [PINOCEMBRIN] | – | – | – | – | inactive | – | – | – | – | – | 109 | 96 | 110 | 121 | 95 | 94 | 97 | 107 | 98 | 111 | Activity [28]: Non-toxic; viability at 144 h, 1 µM [27]: 96%
4 | O=C(O[C@@H]1Cc2c(O)cc(O)cc2O[C@@H]1c1cc(O)c(O)c(O)c1)c1cc(O)c(O)c(O)c1 [EPIGALOCATECHIN GALLATE] | 93 | 102 | 89 | 98 | inactive | 101 | 101 | 91 | 90 | 101 | – | – | – | – | – | – | – | – | – | – | fold change (FC) [29]: 0.75; Activity [30]: 84%; Activity (MSC [8]): inactive; fold change (FC) [28]: 0.43
5 | O=c1cc(-c2cc(O)c(O)c(O)c2)oc2cc(O)cc(O)c12 [TRICETIN] | – | – | – | – | inactive | – | – | – | – | – | 108 | 95 | 106 | – | 95 | 99 | 94 | – | 94 | 104 | Activity [29]: 79%; Activity [30]: 99%; fold change (FC) [31]: 0.68; fold change (FC) [25]: 0.47; viability at 144 h, 1 µM [27]: 97%
6 | O=c1c(O)c(-c2cc(O)c(O)c(O)c2)oc2cc(O)cc(O)c12 [MYRICETIN] | 97 | 98 | 101 | 94 | inactive | 100 | 97 | 97 | 101 | 98 | – | – | – | – | – | – | – | – | – | – | fold change (FC) [29]: 0.62; fold change (FC) [30]: 0.74; Activity [28]: Toxic
7 | O=c1c(O)c(-c2ccc(O)cc2)oc2cc(O)cc(O)c12 [KAEMPFEROL] | 97 | 97 | 98 | 104 | inactive | 96 | 100 | 98 | 104 | 100 | – | – | – | 268 | – | – | – | 237 | – | – | Activity (MSC [18]): Dose-dependent effect; fold change (FC) [2]: 1.32; fold change (FC) [23]: 1.52; Activity [10]: Toxic
